Experimental data taken from publication PMC4474499 (Science Advances, 2015).
“Also recorded” adds a separate entry of the source. Non-standard residues stand in square brackets, D forms with d. No end group written: not given here. Pam3Cys = Cys carrying the Pam3 acyl chains of Pam3CSK4

B1: human TLR1 protein, purified extracellular domain (receptor, UniProt Q15399 25-580, looked up)
chain: SEFLVDRSKNGLIHVPKDLSQKTTILNISQNYISELWTSDILSLSKLRILIISHNRIQYLDISVFKFNQELEYLDLSHNKLVKISCHPTVNLKHLDLSFNAFDALPICKEFGNMSQLKFLGLSTTHLEKSSVLPIAHLNISKVLLVLGETYGEKEDPEGLQDFNTESLHIVFPTNKEFHFILDVSVKTVANLELSNIKCVLEDNKCSYFLSILAKLQTNPKLSNLTLNNIETTWNSFIRILQLVWHTTVWYFSISNVKLQGQLDFRDFDYSGTSLKALSIHQVVSDVFGFPQSYIYEIFSNMNIKNFTVSGTRMVHMLCPSKISPFLHLDFSNNLLTDTVFENCGHLTELETLILQMNQLKELSKIAEMTTQMKSLQQLDISQNSVSYDEKKGDCSWTKSLLSLNMSSNILTDTIFRCLPPRIKVLDLHSNKIKSIPKQVVKLEALQELNVAFNSLTDLPGCGSFSSLSVLIIDHNSVSHPSADFFQSCQKMRSIKAGDNPFQCTCELGEFVKNIDQVSSEVLEGWPDSYKCDYPESYRGTLLKDFHMSELSCNIT

Legend:
[1] = biological target: human TLR2 (Homo sapiens, UniProt O60603+Q15399); experiment: SEAP reporter gene detection assay in HEK-Blue hTLR2 cells; format: cell-based
In short: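 HEK-Blue hTLR2 cells (SEAP reporter), 4 × 10^4/well, grown 24 h. Then 24 h in Opti-MEM/0.5% FBS with compounds at 0–50 μM or 0–100 μM. Pam3CSK4 (0–66 nM) used as reference agonist. Supernatant heat-treated 30 min at 65°C, cooled, mixed with SEAP buffer and CSPD substrate; luminescence read after 20 min.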

[2] = biological target: TLR1/2 complex (Homo sapiens, UniProt O60603+Q15399); experiment: Fluorescence anisotropy competition with Rho-Pam3; format: binding; settings: up to 10 μM
In short: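 Equal amounts of TLR1 and TLR2 (4 μl each of 10 μM stocks) added to Rho-Pam3CSK4 in PBS pH 7.4 and held 30 min. Serial test-compound concentrations then incubated with the complex 30 min at RT. Fluorescence anisotropy read at 25°C (ex 549/em 566 nm). An analog served as negative control; IC50 derived from the titration.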

[3] = system: NF-κB; experiment: U937 NF-κB–GFP reporter assay; format: cell-based, human; settings: 20 μM (GA even up to 100 μM), U937 cells
[4] = system: Raw 264.7 cells; experiment: In vitro NO activation assay for Raw 264.7 cells; format: cell-based, mouse; settings: Raw 264.7 macrophage cells, 1 µM CU-T12-9
In short: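 RAW 264.7 cells, 80,000/well, grown 24 h. Non-adherent cells removed; medium changed to unsupplemented RPMI 1640. Treated 24 h with test compound, or 66 nM (100 ng/ml) Pam3CSK4 as control. Supernatant reacted 15 min in the dark with 2,3-diaminonaphthalene in HCl, quenched with NaOH. Fluorescence read at ex 365/em 450 nm; nitrite calculated from a standard curve.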

[5] = system: NF-κB; experiment: Triptolide inhibition of CU-T12-9–induced SEAP signaling in HEK-Blue hTLR2 cells; format: cell-based, human
[6] = system: Raw 264.7 cells; experiment: Quantitative RT-PCR of mRNA levels in Raw 264.7 macrophage cells; format: cell-based, mouse
In short: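 RAW 264.7 cells, 1 × 10^6/well, grown 24 h, then given fresh RPMI 1640. Exposed to test compound, or 33 nM (50 ng/ml) Pam3CSK4, for 0, 2, 8 or 24 h. Cells washed in cold PBS and frozen. Total RNA extracted (RNeasy) for qRT-PCR. Fold change calculated by ΔΔCt versus DMSO-treated cells, means ± SD.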

[7] = biological target: hTLR1 and hTLR2 (Homo sapiens, UniProt O60603+Q15399); experiment: SEC-LS assay of TLR1/2 heterodimer formation; format: biochemical; settings: CU-T12-9 0 to 40 μM or Pam3CSK4 260 nM (400 ng/ml)
In short: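 Human TLR2 in PBS pH 7.4 preincubated 2 h at RT with test compound or Pam3CSK4. Equimolar hTLR1 then added (final about 10 μM each) for 2 h at 37°C. Both proteins were baculovirus/insect-cell products. Samples filtered (0.1 μm) and run on size-exclusion column in PBS at 1 ml/min. Detection by in-line multi-angle light scattering, refractive index and UV.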

[8] = biological target: the molecule itself; experiment: SEC-MALS
[9] = biological target: B1; experiment: fluorescence polarisation
[10] = biological target: human TLR2 protein, purified extracellular domain (human, UniProt O60603 21-588); experiment: fluorescence polarisation
[11] = biological target: TLR1/TLR2 complex (equimolar mixture of purified hTLR1 and hTLR2) (human, UniProt Q15399 25-580; O60603 21-588); experiment: fluorescence polarisation
Chain of TLR1/TLR2 complex (equimolar mixture of purified hTLR1 and hTLR2) (O60603 21-588, chain 2 of 2, one chain of several): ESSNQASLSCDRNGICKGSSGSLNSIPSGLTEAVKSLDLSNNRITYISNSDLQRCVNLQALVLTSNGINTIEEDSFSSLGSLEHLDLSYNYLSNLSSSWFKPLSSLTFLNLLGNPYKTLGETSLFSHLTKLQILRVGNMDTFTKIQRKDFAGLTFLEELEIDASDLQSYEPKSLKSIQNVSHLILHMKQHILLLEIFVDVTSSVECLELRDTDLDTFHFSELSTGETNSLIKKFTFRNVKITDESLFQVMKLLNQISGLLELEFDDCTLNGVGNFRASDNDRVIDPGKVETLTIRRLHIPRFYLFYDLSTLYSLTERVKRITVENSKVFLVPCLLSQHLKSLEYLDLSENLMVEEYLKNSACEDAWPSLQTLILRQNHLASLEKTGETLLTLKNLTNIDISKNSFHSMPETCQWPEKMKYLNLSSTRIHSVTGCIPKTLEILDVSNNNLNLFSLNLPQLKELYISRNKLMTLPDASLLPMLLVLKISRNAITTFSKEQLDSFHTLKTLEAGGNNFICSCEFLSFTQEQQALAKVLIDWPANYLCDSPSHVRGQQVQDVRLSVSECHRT

Chain of human TLR2 (O60603 21-784): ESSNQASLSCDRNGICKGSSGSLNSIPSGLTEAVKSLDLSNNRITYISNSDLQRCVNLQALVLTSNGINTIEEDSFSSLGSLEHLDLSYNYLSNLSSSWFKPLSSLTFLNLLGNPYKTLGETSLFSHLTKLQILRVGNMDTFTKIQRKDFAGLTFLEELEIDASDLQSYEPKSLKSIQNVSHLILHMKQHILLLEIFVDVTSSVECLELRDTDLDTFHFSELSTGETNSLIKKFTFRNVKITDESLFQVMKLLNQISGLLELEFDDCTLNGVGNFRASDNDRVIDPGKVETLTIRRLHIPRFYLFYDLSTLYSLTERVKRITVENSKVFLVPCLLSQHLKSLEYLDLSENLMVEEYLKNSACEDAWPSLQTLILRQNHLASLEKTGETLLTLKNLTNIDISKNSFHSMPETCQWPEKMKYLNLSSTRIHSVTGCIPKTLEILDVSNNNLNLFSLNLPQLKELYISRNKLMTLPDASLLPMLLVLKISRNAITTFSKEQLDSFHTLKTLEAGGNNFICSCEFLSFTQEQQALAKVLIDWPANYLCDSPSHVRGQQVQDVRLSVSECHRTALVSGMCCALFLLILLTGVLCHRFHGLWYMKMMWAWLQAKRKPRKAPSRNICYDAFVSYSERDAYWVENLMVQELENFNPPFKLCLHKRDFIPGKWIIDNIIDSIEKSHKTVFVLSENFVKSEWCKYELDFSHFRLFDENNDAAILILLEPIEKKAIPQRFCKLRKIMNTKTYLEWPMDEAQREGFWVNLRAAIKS
Chain of human TLR2 (Q15399 25-786): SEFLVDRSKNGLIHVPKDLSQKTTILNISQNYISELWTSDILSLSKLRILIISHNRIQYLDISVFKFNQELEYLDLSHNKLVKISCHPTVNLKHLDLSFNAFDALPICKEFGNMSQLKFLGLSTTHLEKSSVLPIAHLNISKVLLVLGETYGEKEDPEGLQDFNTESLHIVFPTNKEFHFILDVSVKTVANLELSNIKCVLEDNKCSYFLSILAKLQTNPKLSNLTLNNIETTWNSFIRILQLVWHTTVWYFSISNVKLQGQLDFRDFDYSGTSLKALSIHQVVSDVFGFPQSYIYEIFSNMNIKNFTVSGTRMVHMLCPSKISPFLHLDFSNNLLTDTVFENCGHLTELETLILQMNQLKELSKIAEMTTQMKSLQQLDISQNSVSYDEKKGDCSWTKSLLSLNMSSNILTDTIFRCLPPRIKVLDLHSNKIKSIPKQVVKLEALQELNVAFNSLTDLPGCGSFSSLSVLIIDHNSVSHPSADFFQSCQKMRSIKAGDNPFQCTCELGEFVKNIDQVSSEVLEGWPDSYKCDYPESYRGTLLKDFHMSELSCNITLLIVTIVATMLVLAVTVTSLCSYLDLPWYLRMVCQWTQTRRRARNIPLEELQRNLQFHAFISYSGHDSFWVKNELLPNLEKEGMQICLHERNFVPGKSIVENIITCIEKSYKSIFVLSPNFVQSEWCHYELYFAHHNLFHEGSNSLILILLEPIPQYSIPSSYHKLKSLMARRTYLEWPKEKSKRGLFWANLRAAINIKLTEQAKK
Chain of TLR1/2 complex (O60603 21-588 limits assumed, one chain of several): as the sequence (O60603 21-588, chain 2 of 2, one chain of several) above
Chain of hTLR1 and hTLR2 (O60603 21-588 limits assumed, one chain of several): as the sequence (O60603 21-588, chain 2 of 2, one chain of several) above
Chain of human TLR2 protein, purified extracellular domain (O60603 21-588): as the sequence (O60603 21-588, chain 2 of 2, one chain of several) above

## CNc1ccc([N+](=O)[O-])cc1-n1cnc(-c2cccc([N+](=O)[O-])c2)c1 [Compound 10]
[1]; HEK-Blue hTLR2 cells, nitro group switched from R3 to R4
  SEAP agonist activity (in words): completely abolished activity

## CNc1ccc([N+](=O)[O-])cc1-n1cnc(-c2ccc(C#N)cc2)c1 [Compound 11]
[1]; replacement of –NO2 at R3
  increase in potency relative to GA (factor): 10

## CNc1ccc([N+](=O)[O-])cc1-n1cnc(-c2ccc(C(=O)O)cc2)c1 [Compound 19]
[1]; 100 μM, HEK-Blue hTLR2 cells
  SEAP activity at 100 μM: inactive

## CNc1ccc(C(F)(F)F)cc1-n1cnc(-c2ccc(C(F)(F)F)cc2)c1 [Compound 20]
[1]; –CF3 at R1
  decrease in potency compared with CU-T12-9: four times

## CNc1ccc(C(=O)O)cc1-n1cnc(-c2ccc(C(F)(F)F)cc2)c1 [Compound T12-29]
[2]
  inhibition of Rho-Pam3 binding to TLR1/TLR2: no competitive binding; also recorded: negligible inhibition

## CNc1ccc([N+](=O)[O-])cc1-n1cnc(-c2ccc([N+](=O)[O-])cc2)c1 [GA, N-methyl-4-nitro-2-(4-(4-nitrophenyl)-1H-imidazol-1-yl)aniline, reference compound]
[3]
  NF-κB activation: much lower NF-κB activation

## CCOC(=O)C1=CCCC[C@H]1S(=O)(=O)Nc1ccc(F)cc1Cl [TAK-242, reference compound]
[4]
  inhibition of CU-T12-9 induced NO activation: could not be influenced

## CC(C)[C@]12O[C@H]1[C@@H]1O[C@]13[C@]1(O[C@H]1C[C@H]1C4=C(CC[C@@]13C)C(=O)OC4)[C@@H]2O [Triptolide]
[5]
  inhibition of CU-T12-9–induced SEAP signaling: efficiently inhibit

## Pam3CSK4 [reference compound]
[6]; 1 μM CU-T12-9 or 33 nM (50 ng/ml) Pam3CSK4, measured at 2, 8, 24 hours
  time of highest TLR2 mRNA expression: 2 h
[6]; over time, maximal expression after 8 hours
  TNF mRNA expression: increased
[6]; over time, peaked at 24 hours
  iNOS mRNA expression: increased
[7]
  TLR1/2 heterodimer formation: promoted TLR1/2 heterodimerization

## B1
[8]
  stoichiometry N: 2

## [Pam3Cys]SKKKK (also: rhodamine label, site not given here) [rhodamine-labeled Pam3CSK4]
[9]
  Kd: 41.6 ± 2.36 nM
[10]
  Kd: 125 ± 3.43 nM
[11]
  Kd: 35 ± 1.98 nM
